Laboratory results reported in ChEMBL document CHEMBL1926620, “Aza vinyl sulfones: synthesis and evaluation as antiplasmodial agents” (Bioorg Med Chem, 2011).

Experiments:
[1] = system: Plasmodium falciparum; assay: Antiplasmodial activity against ring stage Plasmodium falciparum W2 infected in human red blood cells after 48 hrs by flow cytometry; format: functional, organism-based; details: W2, 48 h
[2] = Inhibition of Plasmodium falciparum falcipain-2 using Z-Leu-Arg-AMC as substrate after 10 mins by spectrofluorimetry
Summary of the method: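 Enzyme at 1 nM in 100 mM sodium acetate pH 6.0, 5 mM DTT, 0.75% DMSO, 25 °C; preincubated 10 min with serial 1:5 compound dilutions (50 µM down to 0.65 nM), then 25 µM Z-Leu-Arg-AMC added; fluorescence read immediately. IC50 from percent inhibition versus no-inhibitor controls.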

[3] = biological target: T1, Papain (Carica papaya, UniProt P00784); assay: Inhibition of papaya papain using Z-Leu-Leu-Arg-AMC as substrate after 30 mins by spectrofluorometry
T1 sequence (P00784 whole entry): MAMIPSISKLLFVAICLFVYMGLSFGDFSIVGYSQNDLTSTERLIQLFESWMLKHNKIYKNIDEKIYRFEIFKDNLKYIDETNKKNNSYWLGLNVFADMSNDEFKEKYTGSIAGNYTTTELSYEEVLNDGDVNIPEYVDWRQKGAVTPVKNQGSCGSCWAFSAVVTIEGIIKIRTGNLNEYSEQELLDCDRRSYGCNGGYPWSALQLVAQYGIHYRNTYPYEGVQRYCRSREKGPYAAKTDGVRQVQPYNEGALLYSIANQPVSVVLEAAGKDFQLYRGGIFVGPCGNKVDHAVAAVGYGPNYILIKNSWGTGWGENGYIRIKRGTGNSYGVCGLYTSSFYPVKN
Summary of the method: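 Papain activated in buffer at 5 µg/mL, 10 mM PBS pH 7.4 with 5 mM DTT, 37 °C, inhibitor serial dilutions in DMSO; 30 µM Z-Leu-Leu-Arg-AMC started the reaction (Km 0.4 µM, saturating). Fluorescence (ex 355/em 460 nm) monitored 30 min; E64 positive control; IC50 by non-linear regression of log concentration versus % activity; triplicate.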

| Compound | IC50 [1] [µM] | IC50 [2] [µM] | IC50 [3] [µM] |
| --- | --- | --- | --- |
| CC(C)C[C@H](NC(=O)OC(C)(C)C)C(=O)NNC(=O)/C=C/S(C)(=O)=O | 34.2 |  |  |
| CC(C)C[C@H](NC(=O)OC(C)(C)C)C(=O)NNC(=O)/C=C/S(=O)(=O)c1ccccc1 | 33.5 |  |  |
| CC(C)C[C@H](NC(=O)OC(C)(C)C)C(=O)NN(Cc1ccccc1)C(=O)/C=C/S(C)(=O)=O | 21.6 | > 50 |  |
| CC(C)C[C@H](NC(=O)OC(C)(C)C)C(=O)NN(CCc1ccccc1)C(=O)/C=C/S(C)(=O)=O | 46.6 | > 50 |  |
| O=C(CNC(=O)OCc1ccccc1)NN(CCc1ccccc1)C(=O)/C=C/S(=O)(=O)c1ccccc1 | > 10 |  | > 50 |
| O=C(N[C@@H](Cc1ccccc1)C(=O)NN(CCc1ccccc1)C(=O)/C=C/S(=O)(=O)c1ccccc1)OCc1ccccc1 | 9 |  | > 50 |
| CC(C)C[C@H](NC(=O)N1CCOCC1)C(=O)NNC(=O)/C=C/S(=O)(=O)c1ccccc1 | > 10 |  | > 50 |
| COc1c(N[C@@H](CC(C)C)C(=O)NNC(=O)/C=C/S(C)(=O)=O)c(=O)c1=O | 2.3 | > 50 |  |
| CC(C)C[C@H](NC(=O)[C@H]1O[C@@H]1C(=O)O)C(=O)NCCCCN=C(N)N [E-64] |  | 0.11 | 0.002 |

Next, values leading:

| IC50 [1] [µM] | IC50 [2] [µM] | IC50 [3] [µM] | Compound |
| --- | --- | --- | --- |
| > 50 | > 50 |  | CC(C)C[C@H](NC(=O)OC(C)(C)C)C(=O)NN(Cc1ccccc1)C(=O)/C=C/S(=O)(=O)c1ccccc1 |
| 15.4 | > 50 |  | CC(C)C[C@H](NC(=O)OC(C)(C)C)C(=O)NN(CCc1ccccc1)C(=O)/C=C/S(=O)(=O)c1ccccc1 |
| > 10 |  | > 50 | CC(C)C[C@H](NC(=O)OCc1ccccc1)C(=O)NN(CCc1ccccc1)C(=O)/C=C/S(=O)(=O)c1ccccc1 |
| 3.4 |  | > 50 | CC(C)C[C@H](NC(=O)N1CCOCC1)C(=O)NN(CCc1ccccc1)C(=O)/C=C/S(=O)(=O)c1ccccc1 |
| 3.5 | > 50 |  | COc1c(N[C@@H](CC(C)C)C(=O)NNC(=O)/C=C/S(=O)(=O)c2ccccc2)c(=O)c1=O |
| 2.6 | > 50 |  | CCCCOc1c(N[C@@H](CC(C)C)C(=O)NNC(=O)/C=C/S(=O)(=O)c2ccccc2)c(=O)c1=O |
| > 10 | > 50 |  | COc1c(N[C@@H](CC(C)C)C(=O)NN(Cc2ccccc2)C(=O)/C=C/S(C)(=O)=O)c(=O)c1=O |
| 0.95 | > 50 |  | COc1c(N[C@@H](CC(C)C)C(=O)NN(Cc2ccccc2)C(=O)/C=C/S(=O)(=O)c2ccccc2)c(=O)c1=O |
| 1.2 | > 50 |  | CCCCOc1c(N[C@@H](CC(C)C)C(=O)NN(Cc2ccccc2)C(=O)/C=C/S(=O)(=O)c2ccccc2)c(=O)c1=O |
| 2.5 | > 50 |  | COc1c(N[C@@H](CC(C)C)C(=O)NN(CCc2ccccc2)C(=O)/C=C/S(C)(=O)=O)c(=O)c1=O |
| > 10 | > 50 |  | COc1c(N[C@@H](CC(C)C)C(=O)NN(CCc2ccccc2)C(=O)/C=C/S(=O)(=O)c2ccccc2)c(=O)c1=O |
| 4.5 | > 50 |  | CCCCOc1c(N[C@@H](CC(C)C)C(=O)NN(CCc2ccccc2)C(=O)/C=C/S(=O)(=O)c2ccccc2)c(=O)c1=O |
